According to ChEMBL document CHEMBL3227986, “Design of species- or isozyme-specific enzyme inhibitors. 1. Effect of thymidine substituents on affinity for the thymidine site of hamster cytoplasmic thymidine kinase” (J Med Chem, 1979):

Experiments:
[1] = target: T1, Thymidine kinase 2, mitochondrial (Homo sapiens, UniProt O00142); assay: Inhibition of human mitochondrial thymidine kinase
T1 sequence (O00142 whole entry): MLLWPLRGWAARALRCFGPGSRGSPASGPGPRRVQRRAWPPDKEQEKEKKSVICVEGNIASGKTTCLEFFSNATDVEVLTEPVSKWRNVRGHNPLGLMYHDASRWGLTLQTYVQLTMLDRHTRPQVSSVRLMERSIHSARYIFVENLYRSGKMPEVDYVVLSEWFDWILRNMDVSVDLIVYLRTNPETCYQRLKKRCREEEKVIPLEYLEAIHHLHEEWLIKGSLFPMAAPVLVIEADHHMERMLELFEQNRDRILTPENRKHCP

[2] = target: T2, Thymidine kinase, cytosolic (Homo sapiens, UniProt P04183); assay: Inhibition of human cytoplasmic thymidine kinase
T2 sequence (P04183 whole entry): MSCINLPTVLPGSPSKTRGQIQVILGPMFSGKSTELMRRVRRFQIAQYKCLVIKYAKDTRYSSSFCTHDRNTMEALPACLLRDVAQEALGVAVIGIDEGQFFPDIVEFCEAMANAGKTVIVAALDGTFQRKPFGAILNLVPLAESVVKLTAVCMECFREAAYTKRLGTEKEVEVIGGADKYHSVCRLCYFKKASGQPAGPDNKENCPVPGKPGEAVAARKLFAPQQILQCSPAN

[3] = target: T3, Thymidine kinase, cytosolic (Cricetulus griseus) (UniProt P09768); assay: Inhibition of thymidine kinase in BHK21 (C13) cells using thymidine as substrate assessed as formation of TMP at 4 mM; format: cell-based; conditions: Mesocricetus auratus
T3 sequence (whole entry): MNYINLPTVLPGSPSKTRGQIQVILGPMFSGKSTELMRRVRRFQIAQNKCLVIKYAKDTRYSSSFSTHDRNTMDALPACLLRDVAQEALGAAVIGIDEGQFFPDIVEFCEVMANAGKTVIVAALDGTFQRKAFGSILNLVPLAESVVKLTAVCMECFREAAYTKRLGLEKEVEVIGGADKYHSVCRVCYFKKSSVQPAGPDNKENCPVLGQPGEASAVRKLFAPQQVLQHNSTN
Summary of the method: (§1)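 BHK21(C13) 100000g supernatant in Tris-HCl 0.05 M pH 8.0, ATP 5 mM, MgCl2 2.5 mM, [14C]thymidine 3.6 μM, 10 min at 37 °C. Reaction stopped by boiling; [14C]TMP bound to DEAE-cellulose disks and counted by liquid scintillation, corrected for unincubated blanks.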

[4] = target: T3, Thymidine kinase, cytosolic (Cricetulus griseus); assay: Activity at thymidine kinase in BHK21 (C13) cells at 350 uM after 30 mins relative to thymidine; format: cell-based; conditions: Mesocricetus auratus
Summary of the method: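 Radiolabeled thymidine or 2'-deoxyuridine derivatives tested as substrates: 40 μL BHK21(C13) 100000g supernatant, Tris-HCl 0.05 M pH 8.0, ATP 5 mM, MgCl2 2.5 mM, no thymidine, 30 min at 37 °C. Products separated by paper electrophoresis in 0.05 M triethylammonium bicarbonate pH 7.6; radioactivity counted in the TMP region.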

[5] = target: T3, Thymidine kinase, cytosolic (Cricetulus griseus); assay: Inhibition of thymidine kinase in BHK21 (C13) cells using thymidine as substrate assessed as formation of TMP at 2 mM; format: cell-based; conditions: Mesocricetus auratus; summary of the method: as §1

Ki [1] | Ki [2] | inhibition [3] | Activity [4] | inhibition [5] | SMILES
20 µM | 20 µM | – | – | – | CCCc1cn([C@H]2C[C@H](O)[C@@H](CO)O2)c(=O)[nH]c1=O
– | – | 13% | < 0.25% | 8% | CC(=O)Nc1cn([C@H]2C[C@H](O)[C@@H](CO)O2)c(=O)[nH]c1=O
